Data taken from ChEMBL document CHEMBL4715736, “Identification of anticancer agents based on the thieno[2,3-b]pyridine and 1H-pyrazole molecular scaffolds” (2016).

These compounds were tested on SF-295 (assay: Growth inhibition of human SF-295 cells assessed as cell growth at 10 uM incubated for 48 hrs by sulforhodamine B assay relative to control). Conditions: read-out: Activity.
Type: functional
Method in brief: (§1)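 Run by the NCI Developmental Therapeutics Program as part of its 60-line human tumour panel. Each compound tested at a single 10 µM dose. Growth expressed as % relative to untreated control cells (100%).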
For `COc1ccc(S(=O)(=O)n2ccc(-c3ccc(OC(C)C)cc3)n2)cc1`, the growth at 10 µM was 90%.

The compounds below were run on MOLT-4 (assay: Growth inhibition of human MOLT-4 cells assessed as cell growth at 10 uM incubated for 48 hrs by sulforhodamine B assay relative to control). Conditions: read-out: Activity.
Type: functional
Method in brief: (§2)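 Submitted to the NCI Developmental Therapeutics Program for the NCI60 human tumour cell line panel. First screen at a single 10 µM concentration. Read-out is growth relative to untreated control cells set at 100%.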
In the case of `COc1ccc(S(=O)(=O)n2ccc(-c3ccc(OC(C)C)cc3)n2)cc1`, the growth at 10 µM is reported as 86.9%.

These compounds were tested on UACC-62 (assay: Growth inhibition of human UACC-62 cells assessed as cell growth at 10 uM incubated for 48 hrs by sulforhodamine B assay relative to control). Conditions: read-out: Activity.
Type: functional
Method in brief: as §1
`COc1ccc(S(=O)(=O)n2ccc(-c3ccc(OC(C)C)cc3)n2)cc1` showed a growth at 10 µM of 64.1%.

What follows are compounds tested on NCI-H460 (assay: Growth inhibition of human NCI-H460 cells assessed as cell growth at 10 uM incubated for 48 hrs by sulforhodamine B assay relative to control). Conditions: read-out: Activity.
Type: functional
Method in brief: as §2
In the case of `COc1ccc(S(=O)(=O)n2ccc(-c3ccc(OC(C)C)cc3)n2)cc1`, the growth at 10 µM is reported as 84.5%.

The compounds below were run on A549 (assay: Growth inhibition of human A549/ATCC cells assessed as cell growth at 10 uM incubated for 48 hrs by sulforhodamine B assay relative to control). Conditions: read-out: Activity.
Type: functional
Method in brief: (§3)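 NCI Developmental Therapeutics Program NCI60 panel. Compounds that were active in the 10 µM one-dose screen went on to dose–response testing. Growth at each concentration is expressed relative to untreated control (100%). GI50 (concentration giving 50% of maximal inhibition of proliferation) and TGI (concentration giving total growth inhibition) were derived from the curves.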
`COc1ccc(S(=O)(=O)n2ccc(-c3ccc(OC(C)C)cc3)n2)cc1` gave a growth at 10 µM of 86%.

What follows are compounds tested on OVCAR-3 (assay: Growth inhibition of human OVCAR-3 cells assessed as cell growth at 10 uM incubated for 48 hrs by sulforhodamine B assay relative to control). Conditions: read-out: Activity.
Type: functional
Method in brief: as §1
Compound `COc1ccc(S(=O)(=O)n2ccc(-c3ccc(OC(C)C)cc3)n2)cc1` has a growth at 10 µM of 90.4%.

What follows are compounds tested on NCI-H226 (assay: Growth inhibition of human NCI-H226 cells assessed as cell growth at 10 uM incubated for 48 hrs by sulforhodamine B assay relative to control). Conditions: read-out: Activity.
Type: functional
Method in brief: as §2
`COc1ccc(S(=O)(=O)n2ccc(-c3ccc(OC(C)C)cc3)n2)cc1` gave a growth at 10 µM of 78.8%.

The compounds below were run on A498 (assay: Growth inhibition of human A498 cells assessed as cell growth at 10 uM incubated for 48 hrs by sulforhodamine B assay relative to control). Conditions: read-out: Activity.
Type: functional
Method in brief: as §3
`COc1ccc(S(=O)(=O)n2ccc(-c3ccc(OC(C)C)cc3)n2)cc1` was tested, and the growth at 10 µM was 48.5%.

The compounds below were run on HOP-62 (assay: Growth inhibition of human HOP-62 cells assessed as cell growth at 10 uM incubated for 48 hrs by sulforhodamine B assay relative to control). Conditions: read-out: Activity.
Type: functional
Method in brief: as §2
For `COc1ccc(S(=O)(=O)n2ccc(-c3ccc(OC(C)C)cc3)n2)cc1`, the growth at 10 µM was 126%.

Each compound was assayed on CCRF-CEM (assay: Growth inhibition of human CCRF-CEM cells assessed as cell growth at 10 uM incubated for 48 hrs by sulforhodamine B assay relative to control). Conditions: read-out: Activity.
Type: functional
Method in brief: as §3
For `COc1ccc(S(=O)(=O)n2ccc(-c3ccc(OC(C)C)cc3)n2)cc1`, the growth at 10 µM was 72.6%.

These compounds were tested on UACC-257 (assay: Growth inhibition of human UACC-257 cells assessed as cell growth at 10 uM incubated for 48 hrs by sulforhodamine B assay relative to control). Conditions: read-out: Activity.
Type: functional
Method in brief: as §1
For `COc1ccc(S(=O)(=O)n2ccc(-c3ccc(OC(C)C)cc3)n2)cc1`, the growth at 10 µM was 99.2%.

These compounds were tested on MDA-MB-468 (assay: Growth inhibition of human MDA-MB-468 cells assessed as cell growth at 10 uM incubated for 48 hrs by sulforhodamine B assay relative to control). Conditions: read-out: Activity.
Type: functional
Method in brief: as §2
`COc1ccc(S(=O)(=O)n2ccc(-c3ccc(OC(C)C)cc3)n2)cc1` showed a growth at 10 µM of 68.7%.

What follows are compounds tested on HCT-15 (assay: Growth inhibition of human HCT-15 cells assessed as cell growth at 10 uM incubated for 48 hrs by sulforhodamine B assay relative to control). Conditions: read-out: Activity.
Type: functional
Method in brief: as §2
With `COc1ccc(S(=O)(=O)n2ccc(-c3ccc(OC(C)C)cc3)n2)cc1` the growth at 10 µM was 87.6%.

These compounds were tested on HL-60(TB) (assay: Growth inhibition of human HL-60(TB) cells assessed as cell growth at 10 uM incubated for 48 hrs by sulforhodamine B assay relative to control). Conditions: read-out: Activity.
Type: functional
Method in brief: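 Screened by the NCI Developmental Therapeutics Program on its panel of 60 human tumour cell lines. Compounds were first tested at a single 10 µM dose, and compounds active there went to dose-response curves. Growth is expressed relative to untreated control (100%). GI50 (50% of maximal proliferation inhibition) and TGI (total growth inhibition) were derived from the dose-response data.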
`COc1ccc(S(=O)(=O)n2ccc(-c3ccc(OC(C)C)cc3)n2)cc1` gave a growth at 10 µM of 90.3%.

Each compound was assayed on NCI-H322M (assay: Growth inhibition of human NCI-H322M cells assessed as cell growth at 10 uM incubated for 48 hrs by sulforhodamine B assay relative to control). Conditions: read-out: Activity.
Type: functional
Method in brief: as §2
Compound `COc1ccc(S(=O)(=O)n2ccc(-c3ccc(OC(C)C)cc3)n2)cc1` has a growth at 10 µM of 99.3%.

The compounds below were run on SF-539 (assay: Growth inhibition of human SF-539 cells assessed as cell growth at 10 uM incubated for 48 hrs by sulforhodamine B assay relative to control). Conditions: read-out: Activity.
Type: functional
Method in brief: as §1
`COc1ccc(S(=O)(=O)n2ccc(-c3ccc(OC(C)C)cc3)n2)cc1` was tested, and the growth at 10 µM was 97%.

What follows are compounds tested on MDA-MB-435 (assay: Growth inhibition of human MDA-MB-435 cells assessed as cell growth at 10 uM incubated for 48 hrs by sulforhodamine B assay relative to control). Conditions: read-out: Activity.
Type: functional
Method in brief: as §2
For `COc1ccc(S(=O)(=O)n2ccc(-c3ccc(OC(C)C)cc3)n2)cc1`, the growth at 10 µM was 94.6%.

What follows are compounds tested on SN12C (assay: Growth inhibition of human SN12C cells assessed as cell growth at 10 uM incubated for 48 hrs by sulforhodamine B assay relative to control). Conditions: read-out: Activity.
Type: functional
Method in brief: as §1
For `COc1ccc(S(=O)(=O)n2ccc(-c3ccc(OC(C)C)cc3)n2)cc1`, the growth at 10 µM was 90.6%.

Each compound was assayed on RXF 393 (assay: Growth inhibition of human RXF 393 cells assessed as cell growth at 10 uM incubated for 48 hrs by sulforhodamine B assay relative to control). Conditions: read-out: Activity.
Type: functional
Method in brief: as §1
`COc1ccc(S(=O)(=O)n2ccc(-c3ccc(OC(C)C)cc3)n2)cc1` was tested, and the growth at 10 µM was 100%.

The compounds below were run on NCI/ADR-RES (assay: Growth inhibition of human NCI/ADR-RES cells assessed as cell growth at 10 uM incubated for 48 hrs by sulforhodamine B assay relative to control). Conditions: read-out: Activity.
Type: functional
Method in brief: as §2
Compound `COc1ccc(S(=O)(=O)n2ccc(-c3ccc(OC(C)C)cc3)n2)cc1` has a growth at 10 µM of 81.3%.

The compounds below were run on M14 (assay: Growth inhibition of human M14 cells assessed as cell growth at 10 uM incubated for 48 hrs by sulforhodamine B assay relative to control). Conditions: read-out: Activity.
Type: functional
Method in brief: as §2
With `COc1ccc(S(=O)(=O)n2ccc(-c3ccc(OC(C)C)cc3)n2)cc1` the growth at 10 µM was 84.5%.

What follows are compounds tested on SNB-75 (assay: Growth inhibition of human SNB-75 cells assessed as cell growth at 10 uM incubated for 48 hrs by sulforhodamine B assay relative to control). Conditions: read-out: Activity.
Type: functional
Method in brief: as §1
For `COc1ccc(S(=O)(=O)n2ccc(-c3ccc(OC(C)C)cc3)n2)cc1`, the growth at 10 µM was 96.9%.

Each compound was assayed on IGROV-1 (assay: Growth inhibition of human IGROV-1 cells assessed as cell growth at 10 uM incubated for 48 hrs by sulforhodamine B assay relative to control). Conditions: read-out: Activity.
Type: functional
Method in brief: as §2
`COc1ccc(S(=O)(=O)n2ccc(-c3ccc(OC(C)C)cc3)n2)cc1` was tested, and the growth at 10 µM was 91%.

These compounds were tested on PC-3 (assay: Growth inhibition of human PC-3 cells assessed as cell growth at 10 uM incubated for 48 hrs by sulforhodamine B assay relative to control). Conditions: read-out: Activity.
Type: functional
Method in brief: as §1
`COc1ccc(S(=O)(=O)n2ccc(-c3ccc(OC(C)C)cc3)n2)cc1` gave a growth at 10 µM of 73.2%.

Each compound was assayed on Hs-578T (assay: Growth inhibition of human Hs-578T cells assessed as cell growth at 10 uM incubated for 48 hrs by sulforhodamine B assay relative to control). Conditions: read-out: Activity.
Type: functional
Method in brief: as §2
`COc1ccc(S(=O)(=O)n2ccc(-c3ccc(OC(C)C)cc3)n2)cc1` was tested, and the growth at 10 µM was 95.5%.

These compounds were tested on HOP-92 (assay: Growth inhibition of human HOP-92 cells assessed as cell growth at 10 uM incubated for 48 hrs by sulforhodamine B assay relative to control). Conditions: read-out: Activity.
Type: functional
Method in brief: as §2
`COc1ccc(S(=O)(=O)n2ccc(-c3ccc(OC(C)C)cc3)n2)cc1` was tested, and the growth at 10 µM was 75.7%.

The compounds below were run on SK-MEL-28 (assay: Growth inhibition of human SK-MEL-28 cells assessed as cell growth at 10 uM incubated for 48 hrs by sulforhodamine B assay relative to control). Conditions: read-out: Activity.
Type: functional
Method in brief: as §1
`COc1ccc(S(=O)(=O)n2ccc(-c3ccc(OC(C)C)cc3)n2)cc1` was tested, and the growth at 10 µM was 95.3%.

What follows are compounds tested on U-251 (assay: Growth inhibition of human U-251 cells assessed as cell growth at 10 uM incubated for 48 hrs by sulforhodamine B assay relative to control). Conditions: read-out: Activity.
Type: functional
Method in brief: as §1
Compound `COc1ccc(S(=O)(=O)n2ccc(-c3ccc(OC(C)C)cc3)n2)cc1` has a growth at 10 µM of 95.3%.

Each compound was assayed on HCT-116 (assay: Growth inhibition of human HCT-116 cells assessed as cell growth at 10 uM incubated for 48 hrs by sulforhodamine B assay relative to control). Conditions: read-out: Activity.
Type: functional
Method in brief: as §2
In the case of `COc1ccc(S(=O)(=O)n2ccc(-c3ccc(OC(C)C)cc3)n2)cc1`, the growth at 10 µM is reported as 79%.

What follows are compounds tested on OVCAR-5 (assay: Growth inhibition of human OVCAR-5 cells assessed as cell growth at 10 uM incubated for 48 hrs by sulforhodamine B assay relative to control). Conditions: read-out: Activity.
Type: functional
Method in brief: as §1
Compound `COc1ccc(S(=O)(=O)n2ccc(-c3ccc(OC(C)C)cc3)n2)cc1` has a growth at 10 µM of 80.7%.

The compounds below were run on SK-MEL-5 (assay: Growth inhibition of human SK-MEL-5 cells assessed as cell growth at 10 uM incubated for 48 hrs by sulforhodamine B assay relative to control). Conditions: read-out: Activity.
Type: functional
Method in brief: as §1
Work on `COc1ccc(S(=O)(=O)n2ccc(-c3ccc(OC(C)C)cc3)n2)cc1` yielded a growth at 10 µM of 91.9%.

Each compound was assayed on KM12 (assay: Growth inhibition of human KM12 cells assessed as cell growth at 10 uM incubated for 48 hrs by sulforhodamine B assay relative to control). Conditions: read-out: Activity.
Type: functional
Method in brief: as §2
In the case of `COc1ccc(S(=O)(=O)n2ccc(-c3ccc(OC(C)C)cc3)n2)cc1`, the growth at 10 µM is reported as 92%.

Each compound was assayed on Malme-3M (assay: Growth inhibition of human Malme-3M cells assessed as cell growth at 10 uM incubated for 48 hrs by sulforhodamine B assay relative to control). Conditions: read-out: Activity.
Type: functional
Method in brief: as §2
`COc1ccc(S(=O)(=O)n2ccc(-c3ccc(OC(C)C)cc3)n2)cc1` gave a growth at 10 µM of 107%.

The compounds below were run on UO-31 (assay: Growth inhibition of human UO-31 cells assessed as cell growth at 10 uM incubated for 48 hrs by sulforhodamine B assay relative to control). Conditions: read-out: Activity.
Type: functional
Method in brief: as §1
Work on `COc1ccc(S(=O)(=O)n2ccc(-c3ccc(OC(C)C)cc3)n2)cc1` yielded a growth at 10 µM of 76.4%.
